Experimental data from ChEMBL document CHEMBL1144275, “Studies on the structure-activity relationship of 2',6'-dimethyl-l-tyrosine (Dmt) derivatives: bioactivity profile of H-Dmt-NH-CH(3)” (Bioorg Med Chem Lett, 2005).
Non-standard residues stand in square brackets, D forms with d. Residues, ends and D or L forms follow the SMILES beside them. Dmt = Cc1cc(O)cc(C)c1C[C@H](N)C(=O)O; Tic = O=C(O)[C@@H]1Cc2ccccc2CN1

What was measured:
Rattus norvegicus = species on record: Rattus norvegicus; assay: Ratio of binding affinities for opioid receptors delta 1 and mu 1
In short: (§1)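 Ki values given as the mean ± SE of four to seven experiments; selectivity expressed as Kiδ/Kiμ.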

[1] = Binding affinity for rat brain opioid receptor delta 1; in short: as §1
[2] = Binding affinity for rat brain opioid receptor mu 1; in short: as §1
Mus musculus [3] = species on record: Mus musculus; assay: Percent antagonism was evaluated relative to morphine in mice using naloxone; format: functional
Mus musculus [4] = species on record: Mus musculus; assay: Minimum effective dose showing antinociception activity in mice; format: functional
In short: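 Minimum effective dose (nmol) for antinociception in mice after intracerebroventricular administration, measured by tail-flick and hot-plate tests.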

Mus musculus [5] = assay: Analgesia was determined by hotplate (HP) test relative to morphine in mice after antinociception of intracerebroventricularly (icv) administration; format: functional
Mus musculus [6] = assay: Analgesia was determined by tail-flick (TF) test relative to morphine in mice after antinociception of intracerebroventricularly (icv) administration;Range 0.48-0.55; format: functional
Mus musculus [7] = assay: Analgesia was determined by tail-flick (TF) test relative to morphine in mice after antinociception of intracerebroventricularly (icv) administration;Range 1.3-1.7; format: functional
Mus musculus [8] = assay: Analgesia was determined by hotplate (HP) test relative to morphine in mice after antinociception of intracerebroventricularly (icv) administration;Range-0.64?0.85; format: functional

SMILES | Ratio (Rattus norvegicus) | Ki [1] | Ki [2] | Antagonism (Mus musculus [3]) | MED (Mus musculus [4]) | Activity (Mus musculus [5]) | Activity (Mus musculus [6]) | Activity (Mus musculus [7]) | Activity (Mus musculus [8])
Cc1cc(O)cc(C)c1C[C@H](N)C(=O)O | 1.55 | 46.5 µM | – | – | – | – | – | – | –
Cc1cc(O)cc(C)c1C[C@H](N)C(=O)Nc1ccccc1 | 0.069 | 0.12 µM | 1.73 µM | – | – | – | – | – | –
Cc1cc(O)cc(C)c1C[C@H](N)C(=O)NC(C)(C)C | 14.8 | 0.531 µM | 0.036 µM | – | – | – | – | – | –
Cc1cc(O)cc(C)c1C[C@H](N)C(=O)NCCO | 28.1 | 0.455 µM | 0.0162 µM | – | – | – | – | – | –
CCCNC(=O)[C@@H](N)Cc1c(C)cc(O)cc1C | 9.82 | 0.166 µM | 0.0169 µM | – | – | – | – | – | –
Cc1cc(O)cc(C)c1C[C@H](N)C(=O)NC1C2CC3CC(C2)CC1C3 (some centres undefined) | 0.23 | 0.175 µM | 0.746 µM | – | – | – | – | – | –
Cc1cc(O)cc(C)c1C[C@H](N)C(=O)NCCN | 338 | 3.65 µM | 0.0108 µM | – | – | – | – | – | –
Cc1cc(O)cc(C)c1C[C@H](N)C(N)=O | 13 | 1.47 µM | – | 100% | 200 nM | 0.26% | 0.55% | – | –
CCNC(=O)[C@@H](N)Cc1c(C)cc(O)cc1C | 41.6 | 0.649 µM | 0.0156 µM | – | – | – | – | – | –
CONC(=O)[C@@H](N)Cc1c(C)cc(O)cc1C | 26.3 | 4.58 µM | 0.174 µM | – | – | – | – | – | –
Cc1cc(O)cc(C)c1C[C@H](N)C(=O)NC(C)C | 22 | 0.492 µM | 0.0224 µM | – | – | – | – | – | –
Cc1cc(O)cc(C)c1C[C@H](N)C(=O)NCC(=O)O | 0.43 | 1.15 µM | 2.7 µM | – | – | – | – | – | –
Cc1cc(O)cc(C)c1C[C@H](N)C(=O)NCCC(=O)O | 1 | 0.328 µM | 0.329 µM | – | – | – | – | – | –
CNC(=O)[C@@H](N)Cc1c(C)cc(O)cc1C | 61.7 | 0.46 µM | 0.00745 µM | 73% | 30 nM | – | – | 1.7% | 0.85%
Cc1cc(O)cc(C)c1C[C@H](N)C(=O)NC1CCCCC1 | 1.71 | 0.197 µM | 0.115 µM | – | – | – | – | – | –
Cc1cc(O)cc(C)c1C[C@H](N)C(=O)NO | 5.58 | 9.49 µM | – | – | – | – | – | – | –
Cc1cc(O)cc(C)c1C[C@H](N)C(=O)Nc1cccc2ccccc12 | 0.054 | 0.0528 µM | 0.966 µM | – | – | – | – | – | –
Cc1cc(O)cc(C)c1C[C@H](N)C(=O)N1Cc2ccccc2C[C@H]1C(=O)O (H-[Dmt]-[Tic]-OH) | 6.6e-07 | – | 3.22 µM | – | – | – | – | – | –
Cc1cc(O)cc(C)c1C[C@H](N)C(=O)NC12CC3CC(CC(C3)C1)C2 | 0.27 | 0.208 µM | 0.767 µM | – | – | – | – | – | –
Cc1cc(O)cc(C)c1C[C@H](N)C(=O)NCN | 13.4 | 2.41 µM | 0.18 µM | – | – | – | – | – | –
